The test system of series [1] is Escherichia coli. Put plainly: Antibacterial activity against Escherichia coli ATCC 25922 measured after 18 to 20 hrs by microbroth dilution method. It is filed as functional. Put shortly:
(§1)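 Inoculum from a 4–6-h broth adjusted to 0.5 McFarland, final 5 × 10⁵ CFU/mL. Incubation at 35°C for 18–20 h. MIC taken as the lowest concentration giving complete inhibition of visible growth; three experiments.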

Series [2] has as its system Salmonella typhimurium. Nature of the series: Antibacterial activity against Salmonella typhimurium ATCC 14028 measured after 18 to 20 hrs by microbroth dilution method. The class given is functional, Salmonella enterica subsp. enterica serovar Typhimurium. As to conditions: Salmonella enterica. The method, boiled down:
as §1
On the technique in general: In broth dilution the organism is exposed to a series of concentrations in liquid medium.

The test system of series [3] is Pseudomonas aeruginosa. Nature of the series: Antibacterial activity against Pseudomonas aeruginosa […] measured after 18 to 20 hrs by microbroth dilution method. It is filed as functional. Put shortly:
as §1

Series [4] has as its system Staphylococcus aureus. Nature of the series: Antibacterial activity against Staphylococcus aureus MRSA198 clinical isolate-3 measured after 18 to 20 hrs by microbroth dilution method. It is filed as functional. The settings on record: MRSA198 isolate-3.
Series [5] concerns Staphylococcus aureus. Nature of the series: Antibacterial activity against Staphylococcus aureus MRSA198 clinical isolate-2 measured after 18 to 20 hrs by microbroth dilution method. It is filed as functional. The settings on record: MRSA198 isolate-2.
For series [6], the system named is Klebsiella pneumoniae. Put plainly: Antibacterial activity against measured after Klebsiella pneumoniae ATCC 4352 measured after 18 to 20 hrs by microbroth dilution method. The class given is functional. The method, boiled down: as §1
Series [7] has as its system Bacillus subtilis. Put plainly: Antibacterial activity against Bacillus subtilis ATCC 11774 after 18 to 20 hrs by microbroth dilution method. It is filed as functional. The method, boiled down: as §1
Series [8] has as its system Aspergillus flavus. Nature of the series: Antifungal activity against Aspergillus flavus ATCC 204304 measured after 72 hrs by agar dilution method. The settings on record: ATCC 204304, 72 h. It is filed as functional. Put shortly: (§2)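 Agar dilution on Sabouraud dextrose agar, with compounds at […] to 0.78 μM in twofold steps. Fungal suspensions at 10 CFU/mL as printed were applied to the compound-containing plates. Incubation at 35°C; MIC read after 72 h. Three experiments.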

Series [9] relates to Candida albicans. Nature of the series: Antifungal activity against Candida albicans ATCC 7754 after 72 hrs by agar dilution method. The class given is functional. As to conditions: ATCC 7754, 72 h. The method, boiled down:
as §2
Background: In agar dilution, organisms are placed on agar that contains the substance at set levels.

Series [10] deals with Aspergillus niger. Nature of the series: Antifungal activity against Aspergillus niger ATCC 439 measured after 72 hrs by agar dilution method. The class given is functional. The settings on record: ATCC 439, 72 h. Put shortly:
as §2

The test system of series [11] is Staphylococcus epidermidis. Nature of the series: Antibacterial activity against Staphylococcus epidermidis ATCC 12228 after 18 to 20 hrs by microbroth dilution method. It is filed as functional. Put shortly:
as §1

The subject of series [12] is Staphylococcus aureus. Put plainly: Antibacterial activity against Staphylococcus aureus MRSA198 clinical isolate-1 measured after 18 to 20 hrs by microbroth dilution method. It is filed as functional. As to conditions: MRSA198 isolate-1.
A short description of series [13]: Cytotoxicity against mouse RAW264.7 cells assessed as growth inhibition at 50 ug/mL after 120 hrs by MTT assay relative to control. It is filed as cell-based. The settings on record: read-out: GI. Put shortly: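 RAW 264.7 mouse macrophages were seeded at 25,000 cells/well and left to attach overnight. Compound in DMSO was added from a 200× concentrate, in duplicate wells, to a 50 μg/mL test level; DMSO served as control. Exposure 120 h at 37°C in 5% CO₂. MTT (4 mg/mL in PBS) was added for 4 h, formazan dissolved in DMSO, and absorbance read at 560 nm. Viability expressed as % of untreated cells, mean ± SE of at least three independent experiments.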
Background: Tetrazolium assays rely on reduction of a dye to a coloured formazan, in cell work by metabolically active cells.

Series [14] relates to Saccharomyces cerevisiae. Nature of the series: Antifungal activity against Saccharomyces cerevisiae SH 20 after 72 hrs by agar dilution method. It is filed as functional. The settings on record: SH 20, 72 h. Put shortly:
as §2

For series [15], the system named is Staphylococcus aureus. Nature of the series: Antibacterial activity against Staphylococcus aureus ATCC 11632 after 18 to 20 hrs by microbroth dilution method. The class given is functional. The method, boiled down: as §1

Structures are written as SMILES. ≈ marks a conversion by molar mass, not a printed value.

Take `CC(=O)OC[C@H]1O[C@@H](n2cc(COc3ccc4c(c3)OC(N)=C(C#N)C4c3ccccc3)nn2)[C@H](OC(C)=O)[C@@H](OC(C)=O)[C@@H]1OC(C)=O` (stereo partly specified): the MIC (usually the lowest concentration that inhibits growth of the organism) in series [1] amounted to 400 µM (≈ 270 µg/mL); in series [2] it was 3.12 µM (≈ 2.11 µg/mL); in series [3], 200 µM (≈ 135 µg/mL); in series [4], 200 µM (≈ 135 µg/mL); in [5], 400 µM (≈ 270 µg/mL); in series [6], 400 µM (≈ 270 µg/mL). For the same compound, the MIC in series [7] came out at 400 µM (≈ 270 µg/mL); in series [8], 100 µM (≈ 67.6 µg/mL); in series [9], 100 µM (≈ 67.6 µg/mL); in [10] it was 6.25 µM (≈ 4.22 µg/mL); in series [11] it was 25 µM (≈ 16.9 µg/mL); in [12], 400 µM (≈ 270 µg/mL). The MIC was 12.5 µM (≈ 8.45 µg/mL) in series [14] and 200 µM (≈ 135 µg/mL) in series [15]. In addition, in series [13], the inhibition at 120 h, 50 ug/mL was determined as 22.9%.

Consider `COc1cc(OC)cc(C2C(C#N)=C(N)Oc3cc(OCc4cn([C@@H]5O[C@H](COC(C)=O)[C@@H](OC(C)=O)[C@H](OC(C)=O)[C@H]5OC(C)=O)nn4)ccc32)c1` (stereo partly specified), for which the MIC came to 100 µM (≈ 73.6 µg/mL) in [1]; 50 µM (≈ 36.8 µg/mL) in [2]; 200 µM (≈ 147 µg/mL) in [4]; 400 µM (≈ 294 µg/mL) in series [5]; 100 µM (≈ 73.6 µg/mL) in [6]; 50 µM (≈ 36.8 µg/mL) in series [7]. The MIC was determined as 50 µM (≈ 36.8 µg/mL) in [8]; 25 µM (≈ 18.4 µg/mL) in [9]; 100 µM (≈ 73.6 µg/mL) in series [10]; 3.12 µM (≈ 2.3 µg/mL) in series [11]; 400 µM (≈ 294 µg/mL) in [12]; 6.25 µM (≈ 4.6 µg/mL) in series [14]. This compound also returned an MIC in [15] of 100 µM (≈ 73.6 µg/mL). Also, the inhibition at 120 h, 50 ug/mL in series [13] turned out to be 19.5%.

Take `COc1ccc(C2C(C#N)=C(N)Oc3cc(OCc4cn([C@@H]5O[C@H](COC(C)=O)[C@@H](OC(C)=O)[C@H](OC(C)=O)[C@H]5OC(C)=O)nn4)ccc32)c(OC)c1` (stereo partly specified): the MIC in series [2] worked out at 50 µM (≈ 36.8 µg/mL); in series [4], 6.25 µM (≈ 4.6 µg/mL); in [5], 1.56 µM (≈ 1.15 µg/mL); in series [6] it was 12.5 µM (≈ 9.2 µg/mL); in series [7], 50 µM (≈ 36.8 µg/mL); in series [9] it was 12.5 µM (≈ 9.2 µg/mL). The MIC in series [10] is 400 µM (≈ 294 µg/mL); in series [11] it was 25 µM (≈ 18.4 µg/mL); in series [12], 1.56 µM (≈ 1.15 µg/mL); in [14], 50 µM (≈ 36.8 µg/mL); in series [15] it was 1.56 µM (≈ 1.15 µg/mL). Also, the inhibition at 120 h, 50 ug/mL in series [13] stood at 12.4%.

As for `CC(=O)OC[C@H]1O[C@@H](n2cc(COc3ccc4c(c3)OC(N)=C(C#N)C4c3cccc(Cl)c3)nn2)[C@H](OC(C)=O)[C@@H](OC(C)=O)[C@@H]1OC(C)=O` (stereo partly specified), the MIC in series [1] was determined as 6.25 µM (≈ 4.44 µg/mL); in series [2], 6.25 µM (≈ 4.44 µg/mL); in [3], 25 µM (≈ 17.8 µg/mL); in [4], 1.56 µM (≈ 1.11 µg/mL); in series [5] it was 6.25 µM (≈ 4.44 µg/mL); in [6], 3.12 µM (≈ 2.22 µg/mL). The MIC amounted to 6.25 µM (≈ 4.44 µg/mL) in series [7]; 200 µM (≈ 142 µg/mL) in series [8]; 12.5 µM (≈ 8.88 µg/mL) in [9]; 12.5 µM (≈ 8.88 µg/mL) in series [10]; 12.5 µM (≈ 8.88 µg/mL) in series [11]; 3.12 µM (≈ 2.22 µg/mL) in [12]. Further, the figures for the MIC in series [14] and in series [15] were 3.12 µM (≈ 2.22 µg/mL) and 1.56 µM (≈ 1.11 µg/mL), respectively. Moreover, the inhibition at 120 h, 50 ug/mL in series [13] is 17.2%.

With `COc1ccc(C2C(C#N)=C(N)Oc3cc(OCc4cn([C@@H]5O[C@H](COC(C)=O)[C@@H](OC(C)=O)[C@H](OC(C)=O)[C@H]5OC(C)=O)nn4)ccc32)cc1OC` (stereo partly specified), the MIC in [1] worked out at 6.25 µM (≈ 4.6 µg/mL); in [2], 400 µM (≈ 294 µg/mL); in series [3] it was 12.5 µM (≈ 9.2 µg/mL); in series [4], 50 µM (≈ 36.8 µg/mL); in series [5], 50 µM (≈ 36.8 µg/mL); in series [6], 25 µM (≈ 18.4 µg/mL). In addition, the minimum inhibitory concentration (MIC) in series [7] is 25 µM (≈ 18.4 µg/mL); in [8], 3.12 µM (≈ 2.3 µg/mL); in series [9], 6.25 µM (≈ 4.6 µg/mL); in [10] it was 200 µM (≈ 147 µg/mL); in series [11] it was 1.56 µM (≈ 1.15 µg/mL); in series [12] it was 25 µM (≈ 18.4 µg/mL). Besides, the MIC in series [14] and in series [15] was 25 µM (≈ 18.4 µg/mL) throughout. The inhibition at 120 h, 50 ug/mL in series [13] is 21.9%.

On to `CC(=O)OC[C@H]1O[C@@H](n2cc(COc3ccc4c(c3)OC(N)=C(C#N)C4c3ccc(Cl)cc3)nn2)[C@H](OC(C)=O)[C@@H](OC(C)=O)[C@@H]1OC(C)=O` (stereo partly specified), for which the MIC stood at 1.56 µM (≈ 1.11 µg/mL) in series [1]; 12.5 µM (≈ 8.88 µg/mL) in series [2]; 3.12 µM (≈ 2.22 µg/mL) in series [3]; 100 µM (≈ 71 µg/mL) in [4]; 200 µM (≈ 142 µg/mL) in series [5]; 12.5 µM (≈ 8.88 µg/mL) in series [6]. In addition, the minimum inhibitory concentration (MIC) in [7] came out at 400 µM (≈ 284 µg/mL); in [8] it was 25 µM (≈ 17.8 µg/mL); in [9] it was 6.25 µM (≈ 4.44 µg/mL); in [10], 50 µM (≈ 35.5 µg/mL); in series [11], 200 µM (≈ 142 µg/mL); in [12], 200 µM (≈ 142 µg/mL). Further, the MIC in series [14] was 1.56 µM (≈ 1.11 µg/mL); in [15] it was 50 µM (≈ 35.5 µg/mL). For the same compound, the inhibition at 120 h, 50 ug/mL in [13] was found to be 25.1%.

(Values after ChEMBL document CHEMBL4390647, “Efficient click chemistry towards novel 1H-1,2,3-triazole-tethered 4H-chromene-d-glucose conjugates: Design, synthesis and evaluation of in vitro antibacterial, MRSA and antifungal activities” (Eur J Med Chem, 2019).)
